# ChEMBL document CHEMBL3286129, “Optimization of peptidomimetic boronates bearing a P3 bicyclic scaffold as proteasome inhibitors” (Eur J Med Chem, 2014)
# pKi: −log10 of the molar value. The source made the active and inactive calls. No cut-off for these calls is given here.
# How the values were obtained:
# [1] = tested on: HOP-62; experiment: Growth inhibition of human HOP62 cells; type: functional; conditions: for CC50: read-out: LC50 (the source's name)
# [2] = Cytotoxicity against human melanoma cells assessed as cell growth at 10 uM relative to control; type: functional; conditions: read-out: Activity
# In short: (§1)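 Single-concentration screen against a panel of human cancer cell lines. Each value is the mean percent growth across the cell lines of that tumour subpanel.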
# [3] = tested on: HT-29; experiment: Growth inhibition of human HT-29 cells; type: functional
# [4] = tested on: HL-60(TB); experiment: Growth inhibition of human HL-60(TB) cells; type: functional; conditions: for CC50: read-out: LC50 (the source's name)
# [5] = tested on: SNB-19; experiment: Growth inhibition of human SNB19 cells; type: functional; conditions: for CC50: read-out: LC50 (the source's name)
# [6] = Growth inhibition of human BT549 cells; type: functional; conditions: for GI50 / TGI: BT-549; for CC50: BT-549, read-out: LC50 (the source's name)
# [7] = tested on: U-251; experiment: Growth inhibition of human U251 cells; type: functional; conditions: for CC50: read-out: LC50 (the source's name)
# [8] = tested on: SK-MEL-2; experiment: Growth inhibition of human SK-MEL-2 cells; type: functional
# [9] = tested on: NCI-H23; experiment: Growth inhibition of human NCI-H23 cells; type: functional; conditions: for CC50: read-out: LC50 (the source's name)
# [10] = Cytotoxicity against human breast cancer cells assessed as cell growth at 10 uM relative to control; type: functional; conditions: Cancer cell lines, read-out: Activity; in short: as §1
# [11] = tested on: TK-10; experiment: Growth inhibition of human TK10 cells; type: functional
# [12] = Growth inhibition of human UO31 cells; type: functional; conditions: UO-31
# [13] = tested on: SNB-75; experiment: Growth inhibition of human SNB75 cells; type: functional
# [14] = Growth inhibition of human LOXIMVI cells; type: functional; conditions: LOX IMVI; for CC50: read-out: LC50 (the source's name)
# [15] = tested on: SK-MEL-5; experiment: Growth inhibition of human SK-MEL-5 cells; type: functional
# [16] = tested on: A498; experiment: Growth inhibition of human A498 cells; type: functional
# [17] = tested on: RPMI-8226; experiment: Growth inhibition of human RPMI8226 cells; type: functional; conditions: for CC50: read-out: LC50 (the source's name)
# [18] = tested on: M14; experiment: Growth inhibition of human M14 cells; type: functional
# [19] = tested on: NCI-H522; experiment: Growth inhibition of human NCI-H522 cells; type: functional
# [20] = target: T1, Proteasome Macropain subunit MB1 (Homo sapiens) (UniProt P28074); experiment: Inhibition of chymotrypsin-like activity of 20S proteasome in human erythrocytes using Suc-Leu-Leu-Val-Tyr-AMC as substrate at 20 uM by fluorescence assay relative to control
# T1 sequence (whole entry): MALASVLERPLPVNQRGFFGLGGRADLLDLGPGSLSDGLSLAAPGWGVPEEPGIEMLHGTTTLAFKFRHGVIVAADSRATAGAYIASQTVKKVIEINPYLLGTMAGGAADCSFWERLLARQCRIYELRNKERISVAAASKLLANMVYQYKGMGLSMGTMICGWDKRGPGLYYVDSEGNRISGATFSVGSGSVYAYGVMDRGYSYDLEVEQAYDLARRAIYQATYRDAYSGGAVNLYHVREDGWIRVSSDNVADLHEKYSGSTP
# In short: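 Single inhibitor concentration, equivalent DMSO as negative control. AMC fluorescence read at ex 380/em 460 nm; percent inhibition of ChT-L activity.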
# [21] = tested on: Malme-3M; experiment: Growth inhibition of human MALME-3M cells; type: functional; conditions: for CC50: read-out: LC50 (the source's name)
# [22] = tested on: KM12; experiment: Growth inhibition of human KM12 cells; type: functional
# [23] = tested on: NCI-H460; experiment: Growth inhibition of human NCI-H460 cells; type: functional
# [24] = tested on: MCF7; experiment: Growth inhibition of human MCF7 cells; type: functional; conditions: for CC50: read-out: LC50 (the source's name)
# [25] = target: Chymotrypsinogen A (Bos taurus, UniProt P00766); experiment: Inhibition of bovine pancreatic alpha-chymotrypsin using Suc-Leu-Leu-Val-Tyr-AMC as substrate by fluorescence assay
# In short: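 Enzyme incubated at 20 °C in 50 mM Tris pH 8.0, 100 mM NaCl, 5 mM EDTA, 7.5% DMSO with varied inhibitor concentrations. Substrate hydrolysis followed for 10 min. Ki from progress curves; mean of three determinations.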
# [26] = Growth inhibition of human OVCAR3 cells; type: functional; conditions: OVCAR-3
# [27] = Growth inhibition of human Hs 578T cells; type: functional; conditions: for CC50: read-out: LC50 (the source's name)
# [28] = Cytotoxicity against human NSCLC cells assessed as cell growth at 10 uM relative to control; type: functional; conditions: read-out: Activity; in short: as §1
# [29] = target: T2, Proteasome Macropain subunit MB1 (Homo sapiens, UniProt P28074); experiment: Inhibition of chymotrypsin-like activity of 20S proteasome in human erythrocytes using Suc-Leu-Leu-Val-Tyr-AMC as substrate by fluorescence assay; conditions: read-out: Ki
# T2 sequence (P28074 whole entry): T1 sequence (whole entry)
# [30] = tested on: CAKI-1; experiment: Growth inhibition of human CAKI-1 cells; type: functional; conditions: for CC50: read-out: LC50 (the source's name)
# [31] = tested on: T47D; experiment: Growth inhibition of human T47D cells; type: functional; conditions: for CC50: read-out: LC50 (the source's name)
# [32] = tested on: SK-OV-3; experiment: Growth inhibition of human SKOV3 cells; type: functional
# [33] = Growth inhibition of human HCT15 cells; type: functional; conditions: for GI50 / TGI: HCT-15; for CC50: HCT-15, read-out: LC50 (the source's name)
# [34] = target: Proteasome Macropain subunit (Homo sapiens) (UniProt P49721); experiment: Inhibition of trypsin-like activity of 20S proteasome in human erythrocytes using Boc-Leu-Arg-Arg-AMC as substrate by fluorescence assay; type: cell-based
# In short: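 Human 20S proteasome 0.0025 mg/mL at 30 °C in 50 mM Tris pH 7.4, 50 mM NaCl, 0.5 mM EDTA, 0.03% SDS, 7.5% DMSO. Varied inhibitor concentrations; AMC release monitored continuously for 10 min, ex 380/em 460 nm. Ki derived from progress-curve IC50 fit.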
# Sequence of Proteasome Macropain subunit (Homo sapiens) (P49721 whole entry): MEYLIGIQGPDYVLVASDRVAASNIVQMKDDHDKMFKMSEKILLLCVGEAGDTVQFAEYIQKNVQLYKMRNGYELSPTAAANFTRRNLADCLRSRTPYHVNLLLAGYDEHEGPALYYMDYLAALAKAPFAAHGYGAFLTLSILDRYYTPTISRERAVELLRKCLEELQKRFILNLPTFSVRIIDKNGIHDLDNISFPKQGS
compound,measurement,setting,value
CC(C)C[C@H](NC(=O)CCn1ccc2ccccc2c1=O)B(O)O,GI50,[1],4.51 µM
same,TGI,[1],22.1 µM
same,CC50,[1],96.4 µM
same,growth at 10 µM,[2],30.5%
same,GI50,[3],3.68 µM
same,LC50,[3],> 100 µM
same,TGI,[3],48.7 µM
same,GI50,[4],2.69 µM
same,TGI,[4],49.5 µM
same,CC50,[4],> 100 µM
same,GI50,[5],8.02 µM
same,TGI,[5],> 100 µM
same,CC50,[5],> 100 µM
same,GI50,[6],2.21 µM
same,TGI,[6],17.1 µM
same,CC50,[6],> 100 µM
same,GI50,[7],4.23 µM
same,TGI,[7],> 100 µM
same,CC50,[7],> 100 µM
same,GI50,[8],3.58 µM
same,LC50,[8],> 100 µM
same,TGI,[8],32.5 µM
same,GI50,[9],25.4 µM
same,TGI,[9],> 100 µM
same,CC50,[9],> 100 µM
same,growth at 10 µM,[10],38.1%
same,GI50,[11],2.93 µM
same,LC50,[11],> 100 µM
same,TGI,[11],9.8 µM
same,GI50,[12],3.92 µM
same,LC50,[12],> 100 µM
same,TGI,[12],35.3 µM
same,GI50,[13],2.94 µM
same,LC50,[13],93.4 µM
same,TGI,[13],15.9 µM
same,GI50,[14],2.11 µM
same,TGI,[14],6.78 µM
same,CC50,[14],> 100 µM
same,GI50,[15],4.3 µM
same,LC50 (concentration killing 50% of cells),[15],83.7 µM
same,TGI,[15],19 µM
same,GI50,[16],1.22 µM
same,LC50,[16],> 100 µM
same,TGI,[16],4.79 µM
same,GI50,[17],1.06 µM
same,TGI,[17],7.07 µM
same,CC50,[17],> 100 µM
same,GI50,[18],4.23 µM
same,LC50 (concentration killing 50% of cells),[18],> 100 µM
same,TGI,[18],> 100 µM
same,GI50,[19],2.61 µM
same,LC50,[19],> 100 µM
same,TGI,[19],8.09 µM
same,inhibition,[20],> 40%
same,GI50,[21],2.58 µM
same,TGI,[21],9.89 µM
same,CC50,[21],> 100 µM
same,GI50,[22],7.51 µM
same,LC50,[22],> 100 µM
same,TGI,[22],29.8 µM
same,GI50,[23],13 µM
same,LC50,[23],> 100 µM
same,TGI,[23],56.2 µM
same,GI50,[24],4.35 µM
same,TGI,[24],> 100 µM
same,CC50,[24],> 100 µM
same,Ki,[25],Not Active
same,GI50,[26],1.97 µM
same,LC50 (concentration killing 50% of cells),[26],31.7 µM
same,TGI,[26],5.66 µM
same,GI50,[27],3.63 µM
same,TGI,[27],48.7 µM
same,CC50,[27],> 100 µM
same,growth at 10 µM,[28],60.3%
same,pKi,[29],7.29
same,GI50,[30],2.93 µM
same,TGI,[30],27 µM
same,CC50,[30],> 100 µM
same,GI50,[31],3.71 µM
same,TGI,[31],29.3 µM
same,CC50,[31],> 100 µM
same,GI50,[32],4.72 µM
same,LC50,[32],> 100 µM
same,TGI,[32],81.3 µM
same,GI50,[33],9.57 µM
same,TGI,[33],> 100 µM
same,CC50,[33],> 100 µM
same,inhibition,[34],inactive
CC(C)C[C@H](NC(=O)Cn1ccc2ccc(Br)cc2c1=O)B(O)O,GI50,[1],4.94 µM
same,TGI,[1],27.6 µM
same,CC50,[1],> 100 µM
same,growth at 10 µM,[2],-17.1%
same,GI50,[3],0.73 µM
same,LC50,[3],> 100 µM
same,TGI,[3],5.52 µM
same,GI50,[4],0.38 µM
same,TGI,[4],5.34 µM
same,CC50,[4],> 100 µM
same,GI50,[5],3.86 µM
same,TGI,[5],> 100 µM
same,CC50,[5],> 100 µM
same,GI50,[6],0.44 µM
same,TGI,[6],2.65 µM
same,CC50,[6],> 100 µM
same,GI50,[7],5.56 µM
same,TGI,[7],> 100 µM
same,CC50,[7],> 100 µM
same,GI50,[9],5.05 µM
same,TGI,[9],> 100 µM
same,CC50,[9],> 100 µM
same,growth at 10 µM,[10],2.23%
same,GI50,[11],0.65 µM
same,LC50,[11],> 100 µM
same,TGI,[11],7.22 µM
same,GI50,[12],1.61 µM
same,LC50,[12],61.6 µM
same,TGI,[12],11.1 µM
same,GI50,[13],2.13 µM
same,LC50,[13],63.3 µM
same,TGI,[13],9.09 µM
same,GI50,[14],0.43 µM
same,TGI,[14],1.85 µM
same,CC50,[14],7.21 µM
same,GI50,[15],0.8 µM
same,LC50 (concentration killing 50% of cells),[15],7.88 µM
same,TGI,[15],2.65 µM
same,GI50,[16],0.1 µM
same,LC50,[16],28.6 µM
same,TGI,[16],0.58 µM
same,GI50,[17],0.32 µM
same,TGI,[17],> 100 µM
same,CC50,[17],> 100 µM
same,GI50,[18],1.25 µM
same,LC50 (concentration killing 50% of cells),[18],> 100 µM
same,TGI,[18],6.73 µM
same,GI50,[19],0.59 µM
same,LC50,[19],9.06 µM
same,TGI,[19],2.54 µM
same,inhibition,[20],> 40%
same,GI50,[21],4.31 µM
same,TGI,[21],> 100 µM
same,CC50,[21],> 100 µM
same,GI50,[22],3.55 µM
same,LC50,[22],> 100 µM
same,TGI,[22],17.3 µM
same,GI50,[23],5.58 µM
same,LC50,[23],> 100 µM
same,TGI,[23],36.8 µM
same,GI50,[24],0.42 µM
same,TGI,[24],> 100 µM
same,CC50,[24],> 100 µM
same,pKi,[25]; read-out: Ki,6.54
same,GI50,[26],0.6 µM
same,LC50 (concentration killing 50% of cells),[26],> 100 µM
same,TGI,[26],3.95 µM
same,GI50,[27],2.94 µM
same,TGI,[27],75.1 µM
same,CC50,[27],> 100 µM
same,growth at 10 µM,[28],22%
same,pKi,[29],7.28
same,GI50,[30],0.41 µM
same,TGI,[30],10.5 µM
same,CC50,[30],> 100 µM
same,GI50,[31],0.78 µM
same,TGI,[31],12.4 µM
same,CC50,[31],> 100 µM
same,GI50,[32],8.73 µM
same,LC50,[32],> 100 µM
same,TGI,[32],> 100 µM
same,GI50,[33],3.04 µM
same,TGI,[33],> 100 µM
same,CC50,[33],> 100 µM
same,inhibition,[34],inactive
